Measured values as given in PMC11003489 (Journal of Enzyme Inhibition and Medicinal Chemistry, 2023).

Columns and labels:
[1] = test system: normal human lung fibroblasts (Wi-38); assay: MTT cytotoxicity screening on normal human lung fibroblasts; format: cell-based; settings: WI-38, 72 h, read-out: Wi-38 EC50
Procedure, shortened: (§1)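 A549 and Wi-38 cells, sourced from the National Cancer Institute (Cairo), grown in RPMI-1640 with L-glutamine, 10% FBS and 1% penicillin-streptomycin at 37 °C, 5% CO2. Seeded in triplicate at 5 × 10^4 cells, then exposed next day to test compound at 0.01, 0.1, 1, 10 and 100 µM. Viability measured by MTT relative to untreated control, and IC50 computed.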

[2] = test system: human lung cancer A549 cells; assay: MTT cytotoxicity screening on human lung cancer cells; format: cell-based; settings: for IC50: Homo sapiens, A549, 72 h, read-out: A549 IC50; for SI (selectivity index): ratio of IC50 values against Wi-38 and A549 cells
Procedure, shortened: as §1

CDK2 = CDK2 (Homo sapiens, UniProt P24941); assay: In vitro CDK2 inhibition, CDK2 luminescence kinase assay kit; format: biochemical

Row | SMILES | EC50 [1] [nM] | IC50 [2] [nM] | SI (selectivity index) [2] | % inhibition ± SD at [10 μM] of CDK2 (CDK2; 10 μM) [%] | IC50 (CDK2; CDK2 IC50, serial dilutions 0.01–10 μM, mean ± SD of three replicates) [nM] | inhibition at 10 µM (CDK2; read-out: % inhibition ± SD at [10 μM] of CDK2, 10 μM) [%]
1 | O=c1[nH]cc(F)c(=O)[nH]1 [Compound 5-Fu, 5-fluorouracil, reference compound] | 4190 ± 168 | 3780 ± 520 | 1.107 |  |  | 
2 | O=C(c1nc2ccccc2[nH]1)[C@H]1[C@H](c2ccc(Cl)cc2Cl)[C@H]2CCCN2[C@@]12c1ccccc1-c1nc3ccccc3nc12 [Compound 4b, (1H-Benzo[d]imidazol-2-yl)((1'R,2'S,7a’R,11R)-1'-(2,4-dichlorophenyl)-1',2',5',6',7',7a’-hexahydrospiro[indeno[1,2-b]quinoxaline-11,3'-pyrrolizin]-2'-yl)methanone] | 887 ± 11 | 225 ± 5 | 3.942 |  |  | 
3 | O=C(c1nc2ccccc2[nH]1)[C@H]1[C@H](c2cccs2)C2CC3CCCCC3N2[C@@]12c1ccccc1-c1nc3ccccc3nc12 (stereo partly drawn) [Compound 6g, (1H-Benzo[d]imidazol-2-yl)((1'S,2'S,11R)-1'-(thiophen-2-yl)-1',2',4a’,5',6',7',8',8a’,9',9a’-decahydrospiro[indeno[1,2-b]quinoxaline-11,3'-pyrrolo[1,2-a]indol]-2'-yl)methanone] | 164 ± 60 | 84 ± 4 | 1.952 |  |  | 
4 | O=C(c1nc2ccccc2[nH]1)[C@H]1[C@H](c2cccc(F)c2)[C@H]2CCCN2[C@@]12c1ccccc1-c1nc3ccccc3nc12 [Compound 4e, (1H-Benzo[d]imidazol-2-yl)((1'R,2'S,7a’R,11R)-1'-(3-fluorophenyl)-1',2',5',6',7',7a’-hexahydrospiro[indeno[1,2-b]quinoxaline-11,3'-pyrrolizin]-2'-yl)methanone] | 1100 ± 205 | 321 ± 5 | 3.429 |  |  | 
5 | O=C(c1nc2ccccc2[nH]1)[C@H]1[C@H](c2ccc(Br)cc2)C2CC3CCCCC3N2[C@@]12c1ccccc1-c1nc3ccccc3nc12 (stereo partly drawn) [Compound 6d, (1H-Benzo[d]imidazol-2-yl)((1'R,2'S,11R)-1'-(4-bromophenyl)-1',2',4a’,5',6',7',8',8a’,9',9a’-decahydrospiro[indeno[1,2-b]quinoxaline-11,3'-pyrrolo[1,2-a]indol]-2'-yl)methanone] | 77 ± 1 | 87 ± 3 | 0.885 |  |  | 
6 | O=C(c1nc2ccccc2[nH]1)[C@H]1[C@H](c2ccccc2)[C@H]2CCCN2[C@@]12c1ccccc1-c1nc3ccccc3nc12 [Compound 4h, (1H-Benzo[d]imidazol-2-yl)((1'R,2'S,7a’R,11R)-1'-phenyl-1',2',5',6',7',7a’-hexahydrospiro[indeno[1,2-b]quinoxaline-11,3'-pyrrolizin]-2'-yl)methanone] | 193 ± 10 | 177 ± 3 | 1.090 |  |  | 
7 | O=C(c1nc2ccccc2[nH]1)[C@H]1[C@H](c2ccc(F)cc2)C2CC3CCCCC3N2[C@@]12c1ccccc1-c1nc3ccccc3nc12 (stereo partly drawn) [Compound 6c, (1H-Benzo[d]imidazol-2-yl)((1'R,2'S,11R)-1'-(4-fluorophenyl)-1',2',4a’,5',6',7',8',8a’,9',9a’-decahydrospiro[indeno[1,2-b]quinoxaline-11,3'-pyrrolo[1,2-a]indol]-2'-yl)methanone] | 168 ± 19 | 139 ± 3 | 1.208 |  |  | 
8 | COc1ccc([C@@H]2C3CC4CCCCC4N3[C@@]3(c4ccccc4-c4nc5ccccc5nc43)[C@H]2C(=O)c2nc3ccccc3[nH]2)cc1 (stereo partly drawn) [Compound 6f, (1H-Benzo[d]imidazol-2-yl)((1'R,2'S,11R)-1'-(4-methoxyphenyl)-1',2',4a’,5',6',7',8',8a’,9',9a’-decahydrospiro[indeno[1,2-b]quinoxaline-11,3'-pyrrolo[1,2-a]indol]-2'-yl)methanone] | 549 ± 10 | 107 ± 2 | 5.130 |  |  | 
9 | O=C(c1nc2ccccc2[nH]1)[C@H]1[C@H](c2ccco2)C2CC3CCCCC3N2[C@@]12c1ccccc1-c1nc3ccccc3nc12 (stereo partly drawn) [Compound 6a, (1H-Benzo[d]imidazol-2-yl)((1'S,2'S,11R)-1'-(furan-2-yl)-1',2',4a’,5',6',7',8',8a’,9',9a’-decahydrospiro[indeno[1,2-b]quinoxaline-11,3'-pyrrolo[1,2-a]indol]-2'-yl)methanone] | 112 ± 1 | 98 ± 6 | 1.142 |  |  | 
10 | O=C(c1nc2ccccc2[nH]1)[C@H]1[C@H](c2ccccc2)C2CC3CCCCC3N2[C@@]12c1ccccc1-c1nc3ccccc3nc12 (stereo partly drawn) [Compound 6h, (1H-Benzo[d]imidazol-2-yl)((1'R,2'S,11R)-1'-phenyl-1',2',4a’,5',6',7',8',8a’,9',9a’-decahydrospiro[indeno[1,2-b]quinoxaline-11,3'-pyrrolo[1,2-a]indol]-2'-yl)methanone] | 173 ± 1 | 202 ± 6 | 0.856 |  |  | 
11 | O=C(c1nc2ccccc2[nH]1)[C@H]1[C@H](c2cccc(F)c2)C2CC3CCCCC3N2[C@@]12c1ccccc1-c1nc3ccccc3nc12 (stereo partly drawn) [Compound 6e, (1H-Benzo[d]imidazol-2-yl)((1'R,2'S,11R)-1'-(3-fluorophenyl)-1',2',4a’,5',6',7',8',8a’,9',9a’-decahydrospiro[indeno[1,2-b]quinoxaline-11,3'-pyrrolo[1,2-a]indol]-2'-yl)methanone] | 114 ± 3 | 137 ± 16 | 0.832 |  |  | 
12 | O=C(c1nc2ccccc2[nH]1)[C@H]1[C@H](c2ccc(Br)cc2)[C@H]2CCCN2[C@@]12c1ccccc1-c1nc3ccccc3nc12 [Compound 4d, (1H-Benzo[d]imidazol-2-yl)((1'R,2'S,7a’R,11R)-1'-(4-bromophenyl)-1',2',5',6',7',7a’-hexahydrospiro[indeno[1,2-b]quinoxaline-11,3'-pyrrolizin]-2'-yl)methanone] | 176 ± 2 | 135 ± 2 | 1.303 |  |  | 
13 | O=C(c1nc2ccccc2[nH]1)[C@H]1[C@H](c2cccs2)[C@H]2CCCN2[C@@]12c1ccccc1-c1nc3ccccc3nc12 [Compound 4g, (1H-Benzo[d]imidazol-2-yl)((1'S,2'S,7a’R,11R)-1'-(thiophen-2-yl)-1',2',5',6',7',7a’-hexahydrospiro[indeno[1,2-b]quinoxaline-11,3'-pyrrolizin]-2'-yl)methanone] | 252 ± 1 | 182 ± 4 | 1.384 |  |  | 
14 | O=C(c1nc2ccccc2[nH]1)[C@H]1[C@H](c2ccc(F)cc2)[C@H]2CCCN2[C@@]12c1ccccc1-c1nc3ccccc3nc12 [Compound 4c, (1H-Benzo[d]imidazol-2-yl)((1'R,2'S,7a’R,11R)-1'-(4-fluorophenyl)-1',2',5',6',7',7a’-hexahydrospiro[indeno[1,2-b]quinoxaline-11,3'-pyrrolizin]-2'-yl)methanone] | 217 ± 7 | 206 ± 9 | 1.053 |  |  | 
15 | O=C(c1nc2ccccc2[nH]1)[C@H]1[C@H](c2ccco2)[C@H]2CCCN2[C@@]12c1ccccc1-c1nc3ccccc3nc12 [Compound 4a, (1H-Benzo[d]imidazol-2-yl)((1'S,2'S,7a’R,11R)-1'-(furan-2-yl)-1',2',5',6',7',7a’-hexahydrospiro[indeno[1,2-b]quinoxaline-11,3'-pyrrolizin]-2'-yl)methanone] | 607 ± 50 | 82 ± 2 | 7.402 |  |  | 
16 | O=C(c1nc2ccccc2[nH]1)[C@H]1[C@H](c2ccc(Cl)cc2Cl)C2CC3CCCCC3N2[C@@]12c1ccccc1-c1nc3ccccc3nc12 (stereo partly drawn) [Compound 6b, (1H-Benzo[d]imidazol-2-yl)((1'R,2'S,11R)-1'-(2,4-dichlorophenyl)-1',2',4a’,5',6',7',8',8a’,9',9a’-decahydrospiro[indeno[1,2-b]quinoxaline-11,3'-pyrrolo[1,2-a]indol]-2'-yl)methanone] | 359 ± 8 | 54 ± 8 | 6.648 | 70.72 ± 2.8 | 177 | 70.7
